High-throughput results deposited in PubChem BioAssay by several laboratories.
FLuc stim CS: affects firefly luciferase, flagging false hits in luciferase stimulation screens. 200,000 tested, under 10 active. ATPlite luciferase biochemical, luminescence, 10 min; 0 = ATP-free wells, 1 = DMSO control. activation factor at 10 µM. P08659. AID 1027;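 active means luciferase activation factor, scaled between plate controls, of at least 2 with compound at 10 µM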
Target sequence (P08659 whole entry, looked up): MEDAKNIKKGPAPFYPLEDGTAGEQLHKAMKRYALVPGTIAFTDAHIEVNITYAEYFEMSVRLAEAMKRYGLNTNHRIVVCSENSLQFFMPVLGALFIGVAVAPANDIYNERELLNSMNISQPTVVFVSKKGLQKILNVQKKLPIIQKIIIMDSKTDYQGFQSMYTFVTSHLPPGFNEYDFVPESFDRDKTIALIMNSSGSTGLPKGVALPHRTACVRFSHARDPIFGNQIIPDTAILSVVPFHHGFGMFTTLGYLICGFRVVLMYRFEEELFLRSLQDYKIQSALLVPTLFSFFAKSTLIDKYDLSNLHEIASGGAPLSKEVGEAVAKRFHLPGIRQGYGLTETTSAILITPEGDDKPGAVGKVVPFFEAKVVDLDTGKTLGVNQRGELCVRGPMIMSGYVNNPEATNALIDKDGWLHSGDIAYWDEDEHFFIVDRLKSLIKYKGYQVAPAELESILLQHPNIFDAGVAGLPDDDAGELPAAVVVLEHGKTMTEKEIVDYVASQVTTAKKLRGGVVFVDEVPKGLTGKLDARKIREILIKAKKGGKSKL
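System: cell-free luciferase reagent; medium: PBS as buffer for the ATP substrate; doses: test compounds dosed from 2 mM stocks in 100% DMSO; incubation: 10 min, room temperature; measured by: luminescence from luciferase reaction; read-out: luciferase activation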
TRAIL sens C8: sensitizes caspase-8 expressing cells to TRAIL. NB7+C8 cells + TRAIL, ATPlite viability luminescence. inhibition (viability loss, TRAIL sensitization), % at 10 µM. 360,000 compounds, 1% hits;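 active means compounds causing at least 50% loss of cell viability in the single-dose screen, relative to plate controls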
PPC-1+TRAIL kill: compounds killing PPC-1 cancer cells with TRAIL present (potentiator screen, no TRAIL-free arm) | cell killing (% activity), % at 4 µM or 5 µM | PPC-1 cells + TRAIL, ATPLite viability luminescence | 220,000 compounds, 0.41% hits;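 active means cell killing above 50% in the first pass at 4 µM, then a duplicate retest at 5 µM averaging 50% or more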;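 further: plate controls were cells with TRAIL plus DMSO for no effect and medium-only wells lacking cells for full effect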
HSP90 refold inh: blocks HSP90-mediated luciferase refolding in reticulocyte lysate. inhibition, % at 5.6 µM. Rabbit reticulocyte lysate, luciferase refolding luminescence, 3 h. AID 1789. 290,000 compounds, 0.91% hits;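 active means inhibition above the screen-wide mean plus 3 SD, computed separately per campaign, cut at about 16% in these data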;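 further: 0% = DMSO wells and 100% = 60 µM geldanamycin wells; inhibitors lower the luminescence because luciferase stays unfolded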
FLuc inh counter: inhibits firefly luciferase, flagging false hits in luciferase inhibition screens | P08659 | ATPLite firefly luciferase biochemical luminescence, 10 min | inhibition, % at 10 µM | 200,000 compounds, 1.5% hits | AID 1006;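 active means inhibition above about 50% when tested at 10 µM, limit read from the data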
* marks the source's active call; other numbers are inactive results; . = no result shown. The list is not random: actives were taken first. Their share in the collection is about 2%.

SMILES | FLuc stim CS | TRAIL sens C8 | PPC-1+TRAIL kill | HSP90 refold inh | FLuc inh counter
COc1cccc(CNc2ccc(Br)cn2)c1O | 0.4 | 26 | 29 | 8 | 62*
CC1CN(C(=O)CCS(=O)(=O)c2ccccc2)CC(C)O1 (stereo not drawn) | . | -3 | . | 0 | .
C=CCOc1ccccc1CNc1cccc(F)c1 | 1.1 | -16 | -12 | -4 | -7
COc1ccc(NC(=O)CCC(=O)c2cccs2)cc1Cl | . | -4 | . | 5 | .
N#Cc1ccccc1N/C=C/C(=O)c1ccc(Cl)cc1 | . | 51* | . | . | .
O=C1c2cccc3cccc(c23)C(=O)N1OS(=O)(=O)c1ccccc1 | 0.4 | 12 | 7 | 1 | 59*
CNc1c2cccc(C)c2nc2c(C(=O)NCCN(C)C)cccc12 | . | 74* | . | . | .
CNc1nnc(-c2ccc(OC)cc2)s1 | 0.4 | 9 | 40 | 4 | 63*
Cc1cccc(-c2nnc(-c3ccc(N)cc3)o2)c1 | 0.4 | 38 | 32 | 7 | 56*
COc1cccc2c1C(=O)c1c(O)c3c(c(O)c1C2=O)C[C@@](O)(C(=O)CO)C[C@@H]3O[C@H]1C[C@H](N)[C@H](O)[C@H](C)O1 | 0.9 | 62* | 54* | 7 | 13
COc1ccccc1N1C(N)=NC(N)=NC1(C)C | 1.1 | -1 | 19 | -3 | -6
CNc1nc(-c2ccccc2)c2sccc2n1 | . | 3 | . | . | .
COc1ccc(-c2cn3c(C)c(C(=O)N4CCc5ccccc5C4)sc3n2)cc1 | . | -23 | . | 19* | .
CCOCCCn1c(=S)[nH]c2cc(C(=O)NCCc3ccccc3)ccc2c1=O | . | 6 | . | -7 | .
COc1ccc(-c2cc(C)nc(SCc3cccc(C(=O)O)c3)n2)cc1 | 1 | -10 | 22 | -3 | -5
CCCn1c2c(c(=N)c3c1CCC3)CCC2 | . | 18 | -6 | -1 | .
Cc1ccnc(NS(=O)(=O)c2ccc(NC(=O)c3ccc(Cl)cc3[N+](=O)[O-])cc2)n1 | . | -6 | . | -2 | .
CC(C)N=C1NN=C(c2ccc(F)cc2)CS1 | 0.4 | 33 | 14 | 3 | 58*
Cc1cccnc1Nc1nc(-c2ccccc2)cs1 | . | 11 | . | 5 | .
O=C1C(c2ccncc2)=C(O)c2ccccc21 | 0.2 | 54* | 25 | 16* | 83*
N/C(Cc1ccc(Cl)c(Cl)c1)=N\OC(=O)c1cccs1 | 1 | 64* | 19 | -1 | -4
CC(=O)N1CCN(S(=O)(=O)c2cccc(C(=O)N(Cc3ccccc3)c3cccc(C)c3)c2)CC1 | . | -8 | . | . | .
CN(C)/C=C/C(=O)c1ccc2noc(-c3ccc(F)cc3)c2c1 | . | -1 | . | 16 | .
c1ccc(Nc2nnc(-c3cccnc3)s2)cc1 | . | 53* | . | 15 | .
COc1ccc(CCCN2CCC(CN3C(=S)NC[C@@H]3Cc3ccccc3)CC2)cc1OC | . | -7 | . | . | .
SMILES | FLuc stim CS | TRAIL sens C8 | PPC-1+TRAIL kill | HSP90 refold inh | FLuc inh counter
Cn1nnnc1SC1CC(=O)N(c2ccccc2)C1=O (stereo not drawn) | 1.1 | -6 | 20 | 1 | -8
Cn1c(C(=O)NC2CCCCC2)cc2c(=O)n3ccccc3nc21 | . | 13 | . | -4 | .
O=C1c2cccc(NCCCNCCO)c2C(=O)c2cccc(NCCCNCCO)c21 | . | 57* | . | . | .
CCc1ccc(C(=O)/C=C/Nc2ccc(S(=O)(=O)Nc3cnc4ccccc4n3)cc2)cc1 | . | -10 | -8 | 1 | .
Cn1cc([N+](=O)[O-])c(C(=O)Nc2nc(-c3ccc(Cl)cc3)cs2)n1 | 1 | 94* | 48 | 8 | -4
CC(=O)Nc1ccc(-c2cn3ccsc3n2)cc1 | 0.3 | 36 | 34 | 1 | 67*
COc1ccc(-c2cc(C(=O)N3CCN(c4ncccn4)CC3)c3ccccc3n2)cc1OC | . | -4 | . | . | .
O=C(OCc1ccccc1)N1CCC2CC1c1cc(/C=C/CCCSc3ncccn3)ccc12 (stereo not drawn) | . | 12 | . | . | .
COc1ccc(C2=NC(c3ccccc3)CO2)cc1 (stereo not drawn) | 0.7 | . | 23 | 16* | 27
COC(=O)c1cccc(NC(=O)CCc2ccccc2)c1 | 1 | 2 | 12 | -4 | 5
COc1ccc([C@H]2N[C@]3(CCCN(Cc4ccccc4)C3=O)[C@H]3C(=O)N(Cc4ccccc4)C(=O)[C@@H]23)cc1 | . | 1 | . | . | .
Clc1cccc(/C=N/Nc2ncnc3ccccc23)c1 | 0.7 | 16 | -4 | -1 | 34
CNC(=O)COC(=O)/C=C/c1cccc(F)c1 | 1 | 2 | 17 | -6 | -2
COc1ccc(-c2cc(C(=O)N/N=C/c3cc(OC)c(OC)cc3OC)c3ccccc3n2)cc1 | . | 28 | . | . | .
Cc1nnc2ccc(-c3ccc(NC(=O)c4ccco4)cc3)nn12 | 1 | -8 | 26 | -7 | -2
CCc1ccc(Nc2nnc(SCC(=O)Nc3cccc(S(=O)(=O)NC4=NCCCCC4)c3)s2)cc1 | 0.2 | 64* | 51* | 6 | 82*
COc1ccc2cc(-c3ccsc3)ncc2c1 | . | 48 | . | . | .
COc1ccc(C(=O)Nc2cccc(OC(=O)c3ccco3)c2)cc1 | . | 32 | . | 5 | .
COc1cc(CNc2ccc(N3CCCC3)cc2)ccc1OCc1ccccc1 | 0.7 | 23 | 2 | -2 | 35
CCOc1cc(C(=O)CCC(=O)OCC(=O)Nc2ccc(F)cc2)ccc1O | . | -20 | . | . | .
CC(C)(CO)CN1CCC(n2nccc2NC(=O)C2CCCC2)CC1 | . | -2 | . | 0 | .
CC(C)c1cccc(-c2csc(C(O)c3cccc(Cl)c3)n2)c1 (stereo not drawn) | . | -15 | . | . | .
CCOC(=O)c1cnc(-n2nc(C)cc2C)nc1N(C)C | 0.2 | 50* | 44 | 7 | 80*
O=C(NC(=S)Nc1nc2ccccc2s1)c1cccs1 | 0.1 | 84* | 13 | -5 | 90*
O=[N+]([O-])c1ccc(CSc2nc3ccccc3[nH]2)cc1 | 0.4 | 20 | 15 | 2 | 65*
SMILES | FLuc stim CS | TRAIL sens C8 | PPC-1+TRAIL kill | HSP90 refold inh | FLuc inh counter
Nc1ccccc1C=C1Cc2ccccc2C1=O | . | 48* | . | . | .
Cc1c(CN(C)C)c2c(n1C)C(=O)c1ccc(Br)cc1-2 | 1 | -2 | 1 | 3 | -5
Cc1cc(C(=O)COC(=O)c2ccc[nH]c2=O)c(C)n1-c1ccccc1F | . | 59* | 42 | 5 | .
Cc1ccc(-c2nn(-c3ccccc3)cc2NC(=O)CCl)cc1 | 0.9 | 56* | 28 | 7 | 6
O=C(COC(=O)c1cccnc1Cl)c1ccccc1 | 0.4 | -24 | 26 | 13 | 59*
Cc1c(C(=O)/C=C/c2cccs2)oc2ccc(F)cc12 | 0.2 | 12 | 18 | 7 | 84*
Cc1cc(C)n(-c2ccc(C(=O)Nc3ccccn3)cc2)n1 | 0.3 | 49 | -17 | 6 | 65*
Cc1ccc(NC(=O)Nc2ccc3c(c2)nc(C)n3C)cc1C | 0.6 | . | 15 | -5 | 40
O=C(COc1ncnc2ccccc12)NCCc1ccccc1 | 1 | -12 | -21 | 5 | -2
Cc1ccc(S(=O)(=O)NCc2cn3c(C)csc3n2)cc1 | 1 | -18 | 3 | 4 | -4
CCn1c(C)nc2cc(C(=O)N/N=C/c3ccccc3C)ccc21 | 0.5 | 24 | 8 | -4 | 53*
O=c1oc2c(CN3CCN(CCO)CC3)c(O)ccc2cc1-c1ccccn1 | . | 15 | 11 | 0 | .
N/C(=N\OC(=O)/C=C/c1ccccc1)c1cccnc1 | 0.2 | -4 | 48 | 2 | 81*
